Data as given in ChEMBL document CHEMBL2040831, “Discovery of ((S)-5-(methoxymethyl)-7-(1-methyl-1H-indol-2-yl)-2-(trifluoromethyl)-4,7-dihydropyrazolo[1,5-a]pyrimidin-6-yl)((S)-2-(3-methylisoxazol-5-yl)pyrrolidin-1-yl)methanone as a potent and selective I(Kur) inhibitor” (J Med Chem, 2012).
Each block holds one molecule with its values, some of them ahead of it. The source made the active and inactive calls. The calls are words filed in the database; no cut-off is given here.

Columns and labels:
[1] = biological target: T1, Potassium voltage-gated channel subfamily A member 5 (Homo sapiens, UniProt P22460); assay: Inhibition of human KV1.5 ion channel expressed in mouse L929 cells at 0.3 uM by whole cell patch clamp assay; format: cell-based
[2] = Drug degradation assessed as GSH adduct formation by fluorescence detection assay; format: physicochemical
Procedure, shortened: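 Test article at 100 μM incubated 30 min at 37 °C with 2 mg/mL human liver microsomes in 0.1 M potassium phosphate buffer containing 2 mM NADPH and 2 mM dansyl glutathione. Quenched with 2 volumes of 5 mM dithiothreitol in methanol, vortexed and centrifuged. Supernatant analysed by HPLC with fluorescence detection (Ex 340 nm, Em 525 nm) to quantify GSH adducts.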

[3] = biological target: T1, Potassium voltage-gated channel subfamily A member 5; assay: Inhibition of human KV1.5 ion channel expressed in mouse L929 cells by whole cell patch clamp assay; format: cell-based
hERG (KCNH2) = hERG (KCNH2) (Homo sapiens, UniProt Q12809); assay: Inhibition of human ERG expressed in HEK293 cells at 10 uM by patch clamp assay; format: cell-based; details: HEK293 cells expressing human ERG
[4] = Volume of distribution at steady state in dog at 5.6 umol/kg, iv and 5.2 umol/kg, po; format: ADME, organism-based, Canis lupus familiaris; details: in vivo, read-out: Vdss
[5] = Clearance in dog at 5.6 umol/kg, iv and 5.2 umol/kg, po; format: ADME, organism-based, Canis lupus familiaris; details: in vivo
[6] = Half life in dog at 5.6 umol/kg, iv and 5.2 umol/kg, po; format: ADME, organism-based, Canis lupus familiaris; details: in vivo
[7] = Oral bioavailability in dog at 5.2 umol/kg; format: ADME, organism-based, Canis lupus familiaris; details: in vivo
Plasma [8] = assay: Plasma concentration in methoxamine-sensitised rabbit AERP model at 1 mg/kg, iv; format: ADME, organism-based, Oryctolagus cuniculus; parameters: dose 1 mg/kg, route intravenous; details: in vivo
Plasma [9] = assay: Plasma concentration in methoxamine-sensitised rabbit AERP model at 0.3 mg/kg, iv; format: ADME, organism-based, Oryctolagus cuniculus; parameters: dose 0.3 mg/kg, route intravenous; details: in vivo
Plasma [10] = assay: Plasma concentration in methoxamine-sensitised rabbit AERP model at 3 mg/kg, iv; format: ADME, organism-based, Oryctolagus cuniculus; parameters: dose 3 mg/kg, route intravenous; details: in vivo
Plasma [11] = assay: Plasma concentration in methoxamine-sensitised rabbit AERP model at 10 mg/kg, iv; format: ADME, organism-based, Oryctolagus cuniculus; parameters: dose 10 mg/kg, route intravenous; details: in vivo
Oryctolagus cuniculus [12] = assay: Proarrythmic activity in methoxamine-sensitized rabbit assessed as increase in ventricular effective refractory period at 0.3 to 10 mg/kg, iv relative to control; format: organism-based, Cardiac ventricle; parameters: dose 0.3-10 mg/kg, route intravenous; details: in vivo
[13] = biological target: Voltage-gated inwardly rectifying potassium channel KCNH2 (Homo sapiens, UniProt Q12809); assay: Inhibition of human ERG expressed in HEK293 cells by patch clamp assay; format: cell-based
[14] = Inhibition of ICAL ion channel
[15] = Inhibition of ICAL ion channel at 10 uM
[16] = Inhibition of INa ion channel
[17] = Inhibition of INa ion channel at 10 uM
[18] = biological target: T2, A-type voltage-gated potassium channel KCND3 (Homo sapiens, UniProt Q9UK17); assay: Inhibition of KV4.3 ion channel
T2 sequence (Q9UK17 whole entry): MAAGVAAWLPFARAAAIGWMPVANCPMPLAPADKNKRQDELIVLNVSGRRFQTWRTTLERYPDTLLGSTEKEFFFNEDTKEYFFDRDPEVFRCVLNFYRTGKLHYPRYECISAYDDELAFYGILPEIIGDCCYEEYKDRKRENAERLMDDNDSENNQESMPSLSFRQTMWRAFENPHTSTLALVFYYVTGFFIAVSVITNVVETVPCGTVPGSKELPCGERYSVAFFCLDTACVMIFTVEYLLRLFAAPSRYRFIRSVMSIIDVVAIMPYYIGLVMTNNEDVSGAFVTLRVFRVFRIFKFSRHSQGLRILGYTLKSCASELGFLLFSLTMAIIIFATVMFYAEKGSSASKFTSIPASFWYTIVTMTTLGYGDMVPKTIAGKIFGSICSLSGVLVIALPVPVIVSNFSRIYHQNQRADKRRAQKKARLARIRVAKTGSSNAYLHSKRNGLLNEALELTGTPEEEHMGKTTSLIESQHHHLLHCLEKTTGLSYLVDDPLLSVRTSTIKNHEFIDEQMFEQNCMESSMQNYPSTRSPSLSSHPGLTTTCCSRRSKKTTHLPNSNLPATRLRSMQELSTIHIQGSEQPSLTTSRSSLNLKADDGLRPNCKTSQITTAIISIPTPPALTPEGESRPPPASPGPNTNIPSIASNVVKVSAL

[19] = Volume of distribution at steady state in rat at 12 umol/kg, iv and 25.5 umol/kg, po; format: ADME, organism-based; details: in vivo, read-out: Vdss
[20] = Clearance in rat at 12 umol/kg, iv and 25.5 umol/kg, po; format: ADME, organism-based; details: in vivo
[21] = Half life in rat at 12 umol/kg, iv and 25.5 umol/kg, po; format: ADME, organism-based; details: in vivo
[22] = Oral bioavailability in rat at 25.5 umol/kg; format: ADME, organism-based; details: in vivo
[23] = Volume of distribution at steady state in rabbit at 5.6 umol/kg, iv; format: ADME, organism-based, Oryctolagus cuniculus; details: in vivo, read-out: Vdss
[24] = Clearance in rabbit at 5.6 umol/kg, iv; format: ADME, organism-based, Oryctolagus cuniculus; details: in vivo
[25] = Half life in rabbit at 5.6 umol/kg, iv; format: ADME, organism-based, Oryctolagus cuniculus; details: in vivo
Liver microsomes [26] = assay: Metabolic stability in human liver microsomes; format: ADME, Microsome
Liver microsomes [27] = assay: Metabolic stability in rat liver microsomes; format: ADME, Microsome
[28] = Volume of distribution at steady state in rat at 12 umol/kg, iv and 26 umol/kg, po; format: ADME, organism-based; details: in vivo, read-out: Vdss
[29] = Clearance in rat at 12 umol/kg, iv and 26 umol/kg, po; format: ADME, organism-based; details: in vivo
[30] = Half life in rat at 12 umol/kg, iv and 26 umol/kg, po; format: ADME, organism-based; details: in vivo
[31] = Oral bioavailability in rat at 26 umol/kg; format: ADME, organism-based; details: in vivo
Oryctolagus cuniculus [32] = assay: Antiatrial fibrillation activity in methoxamine-sensitised rabbit assessed as increase in atrial effective refractory period at 0.3 to 10 mg/kg, iv relative to control; format: functional, organism-based; details: Cardiac atrium
Oryctolagus cuniculus [33] = assay: Antiatrial fibrillation activity in methoxamine-sensitised rabbit assessed as increase in atrial effective refractory period at 1 mg/kg, iv relative to control; format: functional, Cardiac atrium

T1 sequence (P22460 whole entry): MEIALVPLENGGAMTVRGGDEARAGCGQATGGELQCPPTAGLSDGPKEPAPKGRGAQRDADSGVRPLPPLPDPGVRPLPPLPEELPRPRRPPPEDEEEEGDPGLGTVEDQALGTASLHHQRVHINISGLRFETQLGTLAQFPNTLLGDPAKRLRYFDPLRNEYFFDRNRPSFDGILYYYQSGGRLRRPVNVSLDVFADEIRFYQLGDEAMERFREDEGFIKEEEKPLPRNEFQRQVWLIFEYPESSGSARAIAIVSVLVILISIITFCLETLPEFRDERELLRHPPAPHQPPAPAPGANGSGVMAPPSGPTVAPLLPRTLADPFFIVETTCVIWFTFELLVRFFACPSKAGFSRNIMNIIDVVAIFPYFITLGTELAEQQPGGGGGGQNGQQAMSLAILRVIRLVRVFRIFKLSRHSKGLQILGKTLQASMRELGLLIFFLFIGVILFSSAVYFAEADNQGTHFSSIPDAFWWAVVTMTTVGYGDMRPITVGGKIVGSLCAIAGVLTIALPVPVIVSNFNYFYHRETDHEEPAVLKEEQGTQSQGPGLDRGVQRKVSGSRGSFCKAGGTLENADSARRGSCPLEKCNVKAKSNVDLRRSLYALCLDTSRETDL
hERG (KCNH2), sequence (Q12809 whole entry): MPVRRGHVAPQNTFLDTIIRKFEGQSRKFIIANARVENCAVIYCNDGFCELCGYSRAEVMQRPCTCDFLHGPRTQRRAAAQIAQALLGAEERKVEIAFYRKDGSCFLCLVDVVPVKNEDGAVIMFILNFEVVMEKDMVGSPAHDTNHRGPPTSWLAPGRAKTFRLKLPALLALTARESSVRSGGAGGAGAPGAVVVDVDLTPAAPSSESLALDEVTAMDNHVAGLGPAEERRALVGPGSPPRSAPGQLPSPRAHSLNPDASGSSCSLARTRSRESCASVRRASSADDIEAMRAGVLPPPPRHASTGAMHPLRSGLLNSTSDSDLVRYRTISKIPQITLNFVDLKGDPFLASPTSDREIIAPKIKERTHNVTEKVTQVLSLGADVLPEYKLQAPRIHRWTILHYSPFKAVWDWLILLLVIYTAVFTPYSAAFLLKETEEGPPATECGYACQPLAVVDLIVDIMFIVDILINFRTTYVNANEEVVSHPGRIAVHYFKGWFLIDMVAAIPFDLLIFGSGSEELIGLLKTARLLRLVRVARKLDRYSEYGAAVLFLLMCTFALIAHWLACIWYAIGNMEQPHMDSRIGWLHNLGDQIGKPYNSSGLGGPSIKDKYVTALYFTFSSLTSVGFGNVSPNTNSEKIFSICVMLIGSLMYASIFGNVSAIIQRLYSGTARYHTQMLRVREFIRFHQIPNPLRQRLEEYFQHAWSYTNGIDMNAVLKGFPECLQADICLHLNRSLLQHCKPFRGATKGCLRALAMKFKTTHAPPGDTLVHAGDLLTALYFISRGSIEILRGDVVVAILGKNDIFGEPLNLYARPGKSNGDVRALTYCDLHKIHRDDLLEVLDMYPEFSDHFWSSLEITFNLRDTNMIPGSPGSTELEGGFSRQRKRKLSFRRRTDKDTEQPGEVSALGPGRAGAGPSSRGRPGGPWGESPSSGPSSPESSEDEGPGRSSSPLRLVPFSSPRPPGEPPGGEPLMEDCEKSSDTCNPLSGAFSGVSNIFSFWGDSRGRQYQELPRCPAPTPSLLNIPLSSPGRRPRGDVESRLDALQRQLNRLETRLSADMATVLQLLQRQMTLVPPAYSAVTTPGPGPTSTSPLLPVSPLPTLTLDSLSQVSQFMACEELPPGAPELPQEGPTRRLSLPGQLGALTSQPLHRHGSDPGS
Voltage-gated inwardly rectifying potassium channel KCNH2, sequence (Q12809 whole entry): as above

IC50 [3]: 281 nM
SMILES: CC1=C(C(=O)N2CCC[C@H]2c2cc(C)no2)[C@@H](c2nc3ccccc3s2)n2nc(C(F)(F)F)cc2N1

inhibition [1]: 36%
SMILES: CC1=C(C(=O)N2CCC[C@H]2c2cc(C)no2)[C@@H](c2nc3ccccc3n2C)n2nc(C(F)(F)F)cc2N1

IC50 [3]: 83 nM | GSH adduct formation [2]: 21%
SMILES: CC1=C(C(=O)N2CCC[C@H]2c2cc(C)no2)[C@@H](c2ccc(Cl)c(Cl)c2)n2nccc2N1
inhibition at 10 µM (hERG (KCNH2)): 41%

inhibition [1]: 37%
SMILES: CC1=C(C(=O)N2CCC[C@H]2c2ccc(F)cc2)[C@@H](c2ccc(Cl)c(Cl)c2)n2nc(C(F)(F)F)cc2N1

IC50 [3]: 101 nM | GSH adduct formation [2]: < 1% | Stability (Liver microsomes [26]): Stable | Stability (Liver microsomes [27]): Stable | Vd [28]: 3 L/kg | clearance [29]: 27 mL/min/kg | half-life [30]: 1 h | bioavailability [31]: 68% | Vd [4]: 1.7 L/kg | clearance [5]: 11 mL/min/kg | half-life [6]: 1.8 h | bioavailability [7]: 53%
SMILES: CC1=C(C(=O)N2CCC[C@H]2c2cc(C)no2)[C@@H](c2ccc(Cl)c(Cl)c2)n2nc(C(F)(F)F)cc2N1
inhibition at 10 µM (hERG (KCNH2)): 47% | Activity (Oryctolagus cuniculus [32]): Active | Activity (Oryctolagus cuniculus [33]): 20% | concentration (Plasma [8]): 1700 nM | concentration (Plasma [9]): 700 nM | concentration (Plasma [10]): 6700 nM | concentration (Plasma [11]): 17300 nM | Activity (Oryctolagus cuniculus [12]): Non-toxic

IC50 [3]: 227 nM
SMILES: CC1=C(C(=O)N2CCC[C@H]2c2cc(C)no2)[C@@H](c2ccc(Cl)c(Cl)c2)n2nc(C3CC3)cc2N1

IC50 [3]: 72 nM
SMILES: CC1=C(C(=O)N2CCC[C@H]2c2cc(C)no2)[C@@H](c2cc3ccccc3n2C)n2nc(C(F)(F)F)cc2N1
inhibition at 10 µM (hERG (KCNH2)): 19%

IC50 [3]: 165 nM | GSH adduct formation [2]: < 1% | Stability (Liver microsomes [26]): Unstable | Stability (Liver microsomes [27]): Unstable
SMILES: CC1=C(C(=O)N2CCC[C@H]2c2cc(C)no2)[C@@H](c2ccc(Cl)c(Cl)c2)n2nc(C)cc2N1
inhibition at 10 µM (hERG (KCNH2)): 13%

Second part, the molecule before the results:

SMILES: CC1=C(C(=O)N2CCC[C@H]2c2ccc(F)cc2)[C@@H](c2ccc(Cl)c(Cl)c2)n2ncc(C)c2N1
inhibition [1]: 45% | GSH adduct formation [2]: < 1%

SMILES: COCC1=C(C(=O)N2CCC[C@H]2c2cc(C)no2)[C@@H](c2cc3ccccc3n2C)n2nc(C(F)(F)F)cc2N1
IC50 [3]: 150 nM | inhibition at 10 µM (hERG (KCNH2)): 14% | Vd [4]: 3.7 L/kg | clearance [5]: 29 mL/min/kg | half-life [6]: 1.8 h | bioavailability [7]: 31% | concentration (Plasma [8]): 700 nM | concentration (Plasma [9]): 300 nM | concentration (Plasma [10]): 2100 nM | concentration (Plasma [11]): 13400 nM | Activity (Oryctolagus cuniculus [12]): Non-toxic | IC50 [13]: > 10000 nM | IC50 [14]: > 10000 nM | inhibition [15]: 37% | IC50 [16]: > 10000 nM | inhibition [17]: 10% | IC50 [18]: 5800 nM | Vd [19]: 1.9 L/kg | clearance [20]: 12 mL/min/kg | half-life [21]: 2.5 h | bioavailability [22]: 61% | Vd [23]: 5 L/kg | clearance [24]: 47 mL/min/kg | half-life [25]: 2 h

SMILES: CC1=C(C(=O)N2CCN(c3ccc(F)cc3)CC2)C(c2ccc(Cl)c(Cl)c2)n2nc(C)cc2N1 (racemic)
IC50 [3]: 124 nM | inhibition at 10 µM (hERG (KCNH2)): 60% | GSH adduct formation [2]: < 1% | Stability (Liver microsomes [26]): Unstable | Stability (Liver microsomes [27]): Unstable

SMILES: CC1=C(C(=O)N2CCN(c3ccc(F)cc3)CC2)C(c2ccc(Cl)c(Cl)c2)n2nc(C(F)(F)F)cc2N1 (racemic)
IC50 [3]: 419 nM

SMILES: CC1=C(C(=O)N2CCC[C@H]2c2ccc(F)cc2)[C@@H](c2ccc(Cl)c(Cl)c2)n2nccc2N1 [BMS-394136]
inhibition at 10 µM (hERG (KCNH2)): 30% | GSH adduct formation [2]: 33%

SMILES: CC1=C(C(=O)N2CCC[C@H]2c2ccc(F)cc2)[C@@H](c2ccc(Cl)c(Cl)c2)n2nc(C)cc2N1
IC50 [3]: 100 nM | inhibition at 10 µM (hERG (KCNH2)): 10% | GSH adduct formation [2]: 5% | Stability (Liver microsomes [26]): Unstable | Stability (Liver microsomes [27]): Unstable

SMILES: CC1=C(C(=O)N2CCN(c3ccccc3)CC2)C(c2ccc(Cl)c(Cl)c2)n2nc(C)cc2N1 (racemic)
IC50 [3]: 149 nM | inhibition at 10 µM (hERG (KCNH2)): 29%

SMILES: CC1=C(C(=O)N2CCN(c3ccc(F)cc3)CC2)[C@@H](c2ccc(Cl)c(Cl)c2)n2nccc2N1
inhibition at 10 µM (hERG (KCNH2)): 42%

SMILES: CC1=C(C(=O)N2CCN(c3ccc(F)cc3)CC2)C(c2ccc(Cl)c(Cl)c2)n2ncc(Cl)c2N1 (racemic)
inhibition [1]: 24% | GSH adduct formation [2]: 4%

SMILES: COCC1=C(C(=O)N2CCC[C@H]2c2cc(C)no2)[C@@H](c2ccc(Cl)c(Cl)c2)n2nccc2N1
IC50 [3]: 70 nM | inhibition at 10 µM (hERG (KCNH2)): 14%

SMILES: CC1=C(C(=O)N2CCN(c3ccc(F)cc3)CC2)C(c2ccc(Cl)c(Cl)c2)n2nc(Cl)cc2N1 (racemic)
IC50 [3]: 209 nM
